Usually IC50 stands for the concentration needed to halve the response being measured. Read a low IC50 as greater potency.

Experiment [1] addresses xanthine oxidase (Xox) from buttermilk (Bos taurus, UniProt P80457). Briefly: Inhibition of xanthine oxidase, hypoxanthine oxidation test. The experiment is classed as biochemical. As to conditions: for inhibition of Xox (in words): Xox from buttermilk. The method in brief: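 Buttermilk enzyme assayed by hypoxanthine oxidation at 48–150 μM substrate in 50 mM phosphate, pH 7.0, 25 °C. Product formation was followed at 300 nm in a thermostatted spectrophotometer. Inhibitor concentrations were set spectrophotometrically from absorption data and reached up to ~300 μM. IC50 was obtained at more than one hypoxanthine level, and 'no inhibition' means none detected up to 300 μM.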

Experiment [2] deals with T1, rabbit muscle guanine deaminase (GDA) (Oryctolagus cuniculus, UniProt G1T386).
T1 sequence (G1T386 1-454): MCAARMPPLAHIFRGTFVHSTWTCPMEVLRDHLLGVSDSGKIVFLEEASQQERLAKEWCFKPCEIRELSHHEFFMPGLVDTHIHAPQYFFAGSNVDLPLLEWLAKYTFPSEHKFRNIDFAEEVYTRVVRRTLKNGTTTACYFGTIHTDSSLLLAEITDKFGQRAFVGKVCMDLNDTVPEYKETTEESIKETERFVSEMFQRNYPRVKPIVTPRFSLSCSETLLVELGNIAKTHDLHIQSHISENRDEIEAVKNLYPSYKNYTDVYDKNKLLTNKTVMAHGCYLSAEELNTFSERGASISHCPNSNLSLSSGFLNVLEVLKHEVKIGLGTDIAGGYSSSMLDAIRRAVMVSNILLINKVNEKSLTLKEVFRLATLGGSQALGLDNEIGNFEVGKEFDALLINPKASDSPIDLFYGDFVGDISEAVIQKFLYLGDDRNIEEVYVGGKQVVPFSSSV
Nature of the experiment: Guanine deaminase assay with 8-azaguanine as substrate. Type of experiment: biochemical. Particulars: concentrations up to 150 μM, 50 mM phosphate pH 6.1, 25 °C. The method in brief: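 Commercial guanine deaminase, assayed at pH 6.1 with ~50 μM 8-azaguanine as substrate. Reaction followed at 265 nm in a thermostatted UV spectrophotometer; default temperature for the work was 25 °C. Test compound concentrations were determined spectrophotometrically from absorption data and ranged up to ~300 μM.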

A further experiment concerns xanthine oxidase (Xox). Particulars: cited from earlier work.

Each structure is given as a SMILES string.

Chain of xanthine oxidase (Xox) from buttermilk (P80457 whole entry): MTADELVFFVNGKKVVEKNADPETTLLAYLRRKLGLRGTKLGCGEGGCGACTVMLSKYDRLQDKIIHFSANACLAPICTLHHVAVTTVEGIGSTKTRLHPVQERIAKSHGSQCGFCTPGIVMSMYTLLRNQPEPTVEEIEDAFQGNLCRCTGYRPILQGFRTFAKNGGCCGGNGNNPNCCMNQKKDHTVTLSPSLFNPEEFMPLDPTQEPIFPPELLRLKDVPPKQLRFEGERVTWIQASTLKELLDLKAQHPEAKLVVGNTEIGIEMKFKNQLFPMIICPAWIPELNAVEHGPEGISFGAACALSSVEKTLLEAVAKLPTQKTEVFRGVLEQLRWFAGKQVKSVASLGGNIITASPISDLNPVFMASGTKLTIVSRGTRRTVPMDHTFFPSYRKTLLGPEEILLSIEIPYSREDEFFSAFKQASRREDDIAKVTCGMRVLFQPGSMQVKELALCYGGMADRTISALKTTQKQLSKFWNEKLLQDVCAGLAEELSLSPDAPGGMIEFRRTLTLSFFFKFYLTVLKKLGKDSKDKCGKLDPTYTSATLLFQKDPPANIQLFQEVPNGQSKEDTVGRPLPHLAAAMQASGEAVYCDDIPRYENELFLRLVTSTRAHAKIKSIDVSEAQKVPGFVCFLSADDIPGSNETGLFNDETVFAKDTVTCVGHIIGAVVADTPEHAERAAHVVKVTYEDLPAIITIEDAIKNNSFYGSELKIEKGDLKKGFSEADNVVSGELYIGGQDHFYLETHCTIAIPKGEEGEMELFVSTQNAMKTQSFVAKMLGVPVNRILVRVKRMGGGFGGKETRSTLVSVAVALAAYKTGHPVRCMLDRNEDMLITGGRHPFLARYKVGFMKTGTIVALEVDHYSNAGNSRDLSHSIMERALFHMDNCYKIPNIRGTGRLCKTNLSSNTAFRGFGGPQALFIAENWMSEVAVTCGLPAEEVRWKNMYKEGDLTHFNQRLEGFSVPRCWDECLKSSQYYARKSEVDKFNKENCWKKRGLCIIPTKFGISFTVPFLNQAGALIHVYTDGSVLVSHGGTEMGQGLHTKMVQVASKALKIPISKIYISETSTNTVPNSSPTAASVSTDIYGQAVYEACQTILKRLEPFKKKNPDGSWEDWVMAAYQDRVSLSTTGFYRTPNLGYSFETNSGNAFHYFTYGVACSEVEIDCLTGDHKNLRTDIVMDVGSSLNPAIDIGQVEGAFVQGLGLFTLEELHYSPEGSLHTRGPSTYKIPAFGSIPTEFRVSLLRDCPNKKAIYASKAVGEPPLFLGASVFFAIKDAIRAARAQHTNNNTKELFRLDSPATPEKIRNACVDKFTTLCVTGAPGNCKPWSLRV

In the case of `CSc1nnc2[nH]nc(C)c2n1` [Compound 1, 3-Methyl-5-methylsulfanyl-1H-pyrazolo[4,3-e][1,2,4]triazine], in experiment [1], the IC50 is ~300 µM and the “inhibition of Xox (in words)” value was “moderate inhibitory activity”. Also, the “inhibition of Xox (in words)” value in experiment [1] (listed as S-methyl derivative) is on record as “detectable inhibition”.
As to `Cc1n[nH]c2nnc(N)nc12` [Compound 4, 5-Amino-3-methyl-1H-pyrazolo[4,3-e][1,2,4]triazine], the IC50 in experiment [1] is > 300 µM. In experiment [2], the “activity as a substrate of GDA” value was “did not show any activity” and the “activity as an inhibitor of GDA” value is on record as “did not show any activity”.
`Cc1n[nH]c2nncnc12` [Compound 7, 3-Methyl-1H-pyrazolo[4,3-e][1,2,4]triazine]: the “inhibition of Xox (in words)” value in experiment [1] is “Only weak inhibition”; in experiment [1] (listed as 3-methyl-7-azapyrazolo[4,3-d]pyrimidine), “detectable inhibition”.
As to `Cc1nn(C)c2nncnc12` [Compound 8, 1,3-dimethyl-1H-pyrazolo[4,3-e][1,2,4]triazine], the IC50 in experiment [1] was > 300 µM.
As to `Oc1ncnc2[nH]ncc12` [allopurinol], the “inhibition of xanthine oxidase (in words)” value in the experiment with xanthine oxidase (Xox) is given as “strong inhibitors”.

These data come from article PMC6147567 (Molecules : A Journal of Synthetic Chemistry and Natural …, 2005).
